High-throughput results as filed in PubChem.
PostGolgi yeast = phenotypic screen on post-Golgi transport, primary screen | post-Golgi transport phenotypic cell assay | inhibition, % at 10 µM | actives 0.9% (n = 98,000) | AID 739, 2007;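 further: yeast cells grown in 1536-well plates; yeast grown about 18 h at 30C before absorbance read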
PLAP act = PLAP enzyme activators, biochemical, luminescence, HTS | Alkaline phosphatase, placental type (Homo sapiens), P05187 | purified PLAP enzyme, luminescent substrate read-out; hits give high values | activation fold at 20 µM | actives 1.2% (n = 96,000) | AID 696, 2007; in the data active means activation fold above about 2
Target sequence (P05187 whole entry, looked up): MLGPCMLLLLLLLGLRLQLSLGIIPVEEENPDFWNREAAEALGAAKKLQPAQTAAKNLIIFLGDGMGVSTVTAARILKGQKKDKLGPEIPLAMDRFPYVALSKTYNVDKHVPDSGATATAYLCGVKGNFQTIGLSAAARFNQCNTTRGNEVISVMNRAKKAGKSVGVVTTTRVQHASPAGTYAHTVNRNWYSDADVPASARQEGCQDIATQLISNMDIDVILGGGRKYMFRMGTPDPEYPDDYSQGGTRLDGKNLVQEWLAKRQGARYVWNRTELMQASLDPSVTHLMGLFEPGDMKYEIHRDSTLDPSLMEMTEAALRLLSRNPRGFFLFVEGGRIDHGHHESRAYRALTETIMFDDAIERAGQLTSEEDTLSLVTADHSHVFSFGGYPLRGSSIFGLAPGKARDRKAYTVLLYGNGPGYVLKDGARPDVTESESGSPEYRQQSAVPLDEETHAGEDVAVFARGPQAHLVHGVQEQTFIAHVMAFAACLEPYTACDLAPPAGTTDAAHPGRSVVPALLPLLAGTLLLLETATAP
Ecoli tolC = growth inhibitors of E. coli tolC mutant, primary screen, strain BW25113 ΔtolC::kan, 384-well; growth inhibition, % at 10 µM (by protocol); OD615; actives 2.2% (n = 65,000); AID 573, 2007;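 active means growth inhibition at or above a cutoff equal to the mean over every tested compound plus 3 SD, cut at about 60% in these data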;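 further: growth measured after 20 h incubation at 37 °C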
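Test system – E. coli BW25113 ΔtolC::kan, tolC deletion mutant strain · Detection – OD at 615 nm · Buffer or medium – LB with kanamycin 50 µg/mL · Times – 20 h compound exposure of bacteria at 37 °C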
E coli WT exp = growth inhibitors of wild-type E. coli, primary screen, strain BW25113, expanded library, OD600. AID 710, 2007. actives 0.15% (n = 98,000). OD600 absorbance. growth inhibition, % at 100 µM;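 active means growth inhibition above about 50% at one test dose, limit read from the data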;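 further: growth measured after 20 h incubation at 37 °C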
PostGolgi ctrl = growth inhibition of yeast control strain, primary screen, counter-screen for post-Golgi transport modulator project; AID 738, 2007; actives 5% (n = 98,000); inhibition, % at 10 µM; efflux-deficient yeast background strain, growth absorbance A615, 16 h
Active calls of the source: *; / = no result shown. Shown are actives, neighbours in structure and some others; about 7.2% of the full set was active somewhere. Unless noted, no stated cut-off is given here; in the data, active means inhibition above about 30%; inactive means the rest.

SMILES	PostGolgi yeast	PLAP act	Ecoli tolC	E coli WT exp	PostGolgi ctrl
CCOC(=O)C(CC)(CC)/C(C)=N/NC(=O)CC#N	5	1.3	/	-5	2
Cc1ccc(C(=O)c2cc(C)sc2NC(=O)CN2CCN(C(=O)c3ccco3)CC2)cc1	4	1.4	60	-25	38*
Cc1ccc(NC(=O)Cc2nnc(SCC(=O)c3ccc(Br)cc3)n2C)cc1Cl	2	0.8	/	0	13
Cc1ccc(S(=O)(=O)N(C)c2ccc(C(=O)N3CCCCC3)cc2)cc1	10	2.1*	/	0	5
C=CCSc1nnc2c(n1)OC(c1cccnc1)Nc1ccccc1-2 (stereo not drawn)	-4	1.1	-3	-4	-2
Cc1cc(C)cc(N(CC(=O)NCc2cccnc2)S(C)(=O)=O)c1	-17	1	1	6	-3
COc1cccc(OC)c1C(=O)N1CCOCC1	0	/	-2	-5	2
CC1(C)N(OCc2ccccc2)C(=O)C(=O)N(OCc2ccccc2)C1(C)C	-4	0.9	/	-2	2
CCCCCc1cc(O)c2c(C)cc(=O)oc2c1	9	1.1	86*	-3	61*
Cc1ccc(-c2nc3cnccn3c2Nc2ccc3c(c2)OCCO3)o1	5	0.8	22	2	12
Cn1c(C(=O)N2CCN(C(=O)c3ccco3)CC2)cc2c(=O)n(C)c3ccccc3c21	-10	1.5	32	-3	35*
COc1ccc(CNC(=O)c2cc(C3CC3)on2)cc1	-6	0.9	2	10	33*
COc1ccc(-n2c(C)c3c(OC)cccc(=O)c3c2C)cc1	-3	0.9	/	-2	34*
Cc1ccc(-c2nnn(CC(=O)N(Cc3cccs3)C(C(=O)NC(C)(C)C)c3ccco3)n2)o1 (stereo not drawn)	-6	1.2	69*	-8	24
Cc1cc(C)cc(NS(=O)(=O)c2cnc(Cl)c(Cl)c2)c1	2	1.3	/	25	43*
COc1ccccc1CNc1ncnc2nc[nH]c12	2	2.1*	-5	11	8
CCC1(C)Cc2ccccc2-c2nc3n(c(=O)c21)CCCCC3 (stereo not drawn)	-2	1	100*	2	27
CC1CCN(C2=NC(=O)/C(=C/c3cn(-c4ccccc4)nc3-c3cccc(S(=O)(=O)N(C)C)c3)S2)CC1	17	1.3	/	-6	6
CC(=O)c1ccc(NC(=O)CSc2nnc(Cn3c(=O)sc4ccccc43)n2C)cc1	3	/	-5	-8	7
O=c1cc(-c2ccccc2)[nH]n1-c1nc2ccccc2[nH]1	-5	2.1*	/	55*	4
COC(=O)c1sc2cc(C(F)(F)F)cnc2c1-c1ccccc1	8	1.2	/	7	45*
COC(=O)Cc1[nH]nc2c1C(c1c[nH]c3ccccc13)C(C#N)=C(N)O2 (stereo not drawn)	24	1	0	8	8
O=C(O)c1ccc2c(c1)C(=O)N(CCC1=CCCCC1)C2=O	-7	1.1	-10	1	2
O=C(CSc1nccn1-c1ncc(C(F)(F)F)cc1Cl)c1ccc(Cl)cc1	3	1.7	/	4	32*
Cc1cc(C)c2nc(C(F)(F)F)nc(NCCCN3CCOCC3)c2c1	41*	1.6	/	5	30
SMILES	PostGolgi yeast	PLAP act	Ecoli tolC	E coli WT exp	PostGolgi ctrl
O=C1/C(=C/c2ccncc2)SC(=S)N1C1CCS(=O)(=O)C1 (stereo not drawn)	2	1.3	/	54*	5
COCCCN(C(=O)Nc1ccccc1)C(C)c1ccncc1 (stereo not drawn)	1	1	-12	2	5
COc1ccccc1NS(=O)(=O)c1ccc2c(c1)n(C)c(=O)n2C	2	1.1	/	7	-1
COc1ccc(-c2nn(C)c(=O)c3ccccc23)cc1CNS(C)(=O)=O	0	0.9	0	-4	42*
CN(C)CCCC1(c2ccc(F)cc2)OCc2cc(C#N)ccc21 (stereo not drawn)	/	/	2	/	/
N#CCC(CNc1ncc(C(F)(F)F)cc1Cl)OC(=O)c1cccc([N+](=O)[O-])c1 (stereo not drawn)	3	0.9	/	-4	23
CCOC(=O)C(=Cc1ccc(OCc2ccc([N+](=O)[O-])cc2)c(OC)c1)C(=O)OCC	-4	1	/	-2	43*
CC(C)N(C(=O)CSc1nnc(-c2cc3ccccc3cc2O)n1Cc1ccco1)C(C)C	-3	1.5	25	-14	14
COCCn1c(SCC(=O)NCc2ccc3c(c2)OCO3)nnc1-c1c[nH]c2ccccc12	6	1.5	6	-5	-11
Cc1ccc(C(=O)NCc2ccco2)cc1S(=O)(=O)N1CCCCC1	-9	0.9	16	0	-3
Cc1nc(NCCc2ccccc2F)c(C#N)c(C)c1[N+](=O)[O-]	15	0.9	/	-1	18
COc1cc(/C=C(/C#N)c2ccc(F)cc2)ccc1OCc1ccc(C(=O)O)o1	0	1.4	100*	-9	7
CCc1nnc(NC(=O)c2ccc(S(=O)(=O)N3CCCc4ccccc43)cc2)o1	7	2.1*	/	4	-2
CCCCn1c2nc3ccccc3nc2c2c(=O)n(C(C)CC)cnc21 (stereo not drawn)	37*	1.1	5	-2	23
COc1ccc(S(=O)(=O)C(C#N)c2nc3ccccc3nc2N2CCCCC2)cc1 (stereo not drawn)	-6	1.2	28	-3	-3
O=c1c2ccccc2c(/C=N/n2cnnc2)c(O)n1-c1ccccc1F	4	1.2	-4	-3	21
O=C(c1ccc(F)cc1)N1CCCCC(Sc2nnnn2-c2ccccc2)C1=O (stereo not drawn)	5	1.4	/	-3	45*
C=CCSC1=C(C#N)C(c2cccc(OC)c2)CC(=O)N1 (stereo not drawn)	-1	1.1	-1	5	9
O=C(Cn1cnc2c(cnn2-c2ccc(F)cc2)c1=O)N1CCN(c2ccccc2F)CC1	-9	0.9	-9	-11	6
CC(=O)c1ccc(N2CCC(c3cc(-c4ccc(Cl)cc4Cl)n[nH]3)CC2)c([N+](=O)[O-])c1	15	1.1	/	-21	4
CCSc1nnc(NC(=O)CSc2nccn2-c2cccc(C)c2C)s1	-5	1.1	84*	4	17
COc1ccc2nc(SCC(=O)Nc3ccc(S(=O)(=O)N4CCCC4)cc3)c(C#N)cc2c1	12	1.5	5	-4	33*
CC(C)(C)c1ccc(C2C3=C(CCCC3=O)NC3=C2C(=O)c2ccccc23)cc1 (stereo not drawn)	-18	1	/	-4	32*
CC(C(=O)OCC(=O)Nc1ccc(S(=O)(=O)N2CCCCC2)cc1)N1C(=O)c2ccccc2C1=O (stereo not drawn)	2	1.3	/	2	1
COc1ccccc1Nc1ncnc2nc[nH]c12	-4	2*	/	0	13
O=C1OC(c2ccc(Cl)cc2)/C(=C(/O)c2ccccc2)C1=O (stereo not drawn)	8	1.1	/	-7	1
CCCC(=O)c1cc(F)c(N2CCOCC2)cc1C	1	1.1	-14	6	13
CC1(C)CC(=O)C=C(NCCN2CCN(C(=O)Nc3ccc(Cl)c(Cl)c3)CC2)C1	-3	1.8	61*	14	4
Cc1[nH]nc(-c2ccc(O)c(C)c2O)c1Oc1ccccc1	2	0.5	/	14	38*
